Here are results for 35 compounds from ChEMBL document CHEMBL1641493, “Discovery of fused 5,6-bicyclic heterocycles as γ-secretase modulators” (Bioorg Med Chem Lett, 2011).

For orientation: IC50 means the concentration needed to halve the response being measured. A word on the inhibition in vivo: it is the percentage by which the read-out fell short of the control.

In experiment [1] the test system is Rattus norvegicus. Briefly: Antialzheimer activity in CD rat assessed as decrease in amyloid beta42 level in CSF at 30 mg/kg, po after 3 hrs. The experiment is classed as functional. In a few lines: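 Male CD rats (~100 g) given a single oral dose of 30 mg/kg formulated in 20% hydroxypropyl β-cyclodextrin. CSF sampled 3 h after dosing, stored at -80 °C, and CSF Aβ42 quantified with AlphaLISA amyloid assay kits. Effect expressed as % change in Aβ42.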

For experiment [2], the target named is Gamma-secretase (Homo sapiens) (UniProt Q96BI3+Q9NZ42+Q8WW43+P49768+Q92542+P49810). Briefly: Selectivity ratio of IC50 for gamma secretase-mediated total amyloid beta production to IC50 for gamma secretase-mediated amyloid beta42 production in HEK293 cells. In kind it is cell-based. In a few lines: (§1)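 HEK293 cells stably transfected with APPsw-lon (pcDNA3.1) treated with compound for 5 h. Aβ in the conditioned medium measured by MSD electrochemiluminescent sandwich immunoassay, using TAG-G2-11/biotin-4G8 for Aβ42 and TAG-W02/biotin-4G8 for total Aβ. IC50 values derived for each, and the ratio taken as total Aβ IC50 over Aβ42 IC50.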

In experiment [3] the test system is Rattus norvegicus. Briefly: Antialzheimer activity in CD rat assessed as decrease in amyloid beta42 level in brain at 30 mg/kg, po after 3 hrs. The experiment is classed as functional. In a few lines: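 Male CD rats (~100 g) dosed orally at 30 mg/kg in 20% hydroxypropyl β-cyclodextrin, brains taken 3 h later and frozen on dry ice. Half cortex homogenized and extracted in 5 M guanidine-HCl/50 mM Tris-HCl pH 8, sonicated, and cleaned up by solid-phase extraction. Eluate dried and resuspended in PBS/0.5% Tween 20, then Aβ42 read by AlphaLISA. Result given as % change.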

For a further experiment, the target named is Gamma-secretase. Description: Inhibition of gamma secretase-mediated amyloid beta42 production in HEK293 cells by sandwich immunoassay. In kind it is cell-based, Homo sapiens. In outline:
as §1

Calls of active or inactive are those of the source. No cut-off for these calls is given here.

As for `COc1cc(-c2onc3c2CCCN3Cc2ccc(F)cc2)ccc1-n1cnc(C)c1`, the inhibition result in the experiment with Rattus norvegicus [1] and with Rattus norvegicus [3] was “inactive” in each case. Moreover, the Ratio IC50 in experiment [2] amounted to 48. This compound gave a concentration for half-maximal inhibition (IC50) at Gamma-secretase of 0.356 µM.

As to `COc1cc(-c2noc3c2CCCN3[C@@H](C)c2cc(F)cc(F)c2)ccc1-n1cnc(C)c1`, the Ratio IC50 in experiment [2] amounted to 21. Also, the half-inhibitory concentration (IC50) against Gamma-secretase was 0.935 µM.

Take `COc1cc(-c2nnc3n2CCCN3C(c2ccccc2)C2CC2)ccc1-n1cnc(C)c1` (stereo not drawn): the Ratio IC50 in experiment [2] came to 1. At Gamma-secretase, it took 20 µM to reach half-maximal inhibition (IC50).

Take `COc1cc(-c2noc3c2CCCN3[C@@H](C)c2cc(F)c(F)c(F)c2)ccc1-n1cnc(C)c1`: in experiment [2], the Ratio IC50 turned out to be 37. The compound also gave a half-maximal inhibitory concentration (IC50) at Gamma-secretase of 0.54 µM.

With `COc1cc(-c2onc3c2CCCN3[C@@H](C)c2ccccc2)ccc1-n1cnc(C)c1`, the Ratio IC50 in experiment [2] came to 37. Further, the IC50 on Gamma-secretase was 0.537 µM.

In the case of `CCCCCN1CCCn2c(-c3ccc(-n4cnc(C)c4)c(OC)c3)nnc21`, in experiment [2], the Ratio IC50 turned out to be 14. The midpoint of inhibition against Gamma-secretase, the IC50, lay at 1.41 µM.

As to `CCC(c1ccc(F)cc1)N1CCCn2c(-c3ccc(-n4cnc(C)c4)c(OC)c3)nnc21` (stereo not drawn), the Ratio IC50 in experiment [2] amounted to 128. On Gamma-secretase, the 50% inhibitory concentration (IC50) is 0.156 µM.

Regarding `COc1cc(-c2nnc3n2CCCN3C(=O)N2CCOCC2)ccc1-n1cnc(C)c1`, the Ratio IC50 in experiment [2] is 1. The same compound came in with a concentration for half-maximal inhibition (IC50) against Gamma-secretase of 20 µM.

Regarding `COc1cc(-c2onc3c2CCCN3[C@@H](C)c2ccc(F)cc2)ccc1-n1cnc(C)c1`, in experiment [2], the Ratio IC50 turned out to be 38. Moreover, the IC50 against Gamma-secretase was 0.465 µM.

Turning to `COc1cc(-c2onc3c2CCCN3Cc2cc(F)cc(F)c2)ccc1-n1cnc(C)c1`, the Ratio IC50 in experiment [2] stood at 46. On Gamma-secretase, this compound registered an IC50 of 0.44 µM.

Take `COc1cc(-c2nnc3n2CCCN3C(C)c2cc(F)c(F)c(F)c2)ccc1-n1cnc(C)c1` (stereo not drawn): the Ratio IC50 in experiment [2] was 165. Also, at Gamma-secretase, the IC50 is 0.116 µM.

Take `COc1cc(-c2nnc3n2CCCN3C(C)c2c(F)cc(F)cc2F)ccc1-n1cnc(C)c1` (stereo not drawn): the Ratio IC50 in experiment [2] turned out to be 58. The same compound had an IC50 on Gamma-secretase of 0.342 µM.

Take `CCC(c1cc(F)c(F)c(F)c1)N1CCCc2c(-c3ccc(-n4cnc(C)c4)c(OC)c3)n[nH]c21` (stereo not drawn): the Ratio IC50 in experiment [2] amounted to 99. This compound also displayed an IC50 at Gamma-secretase of 0.201 µM.

As for `COc1cc(-c2nnc3n2CCCN3C(=O)C(C)c2ccc(F)cc2)ccc1-n1cnc(C)c1` (stereo not drawn), in experiment [2], the Ratio IC50 is 41. At Gamma-secretase, the half-inhibitory concentration (IC50) amounted to 0.485 µM.

In the case of `CCCCC(=O)N1CCCn2c(-c3ccc(-n4cnc(C)c4)c(OC)c3)nnc21`, the Ratio IC50 in experiment [2] was found to be 10. In addition, the half-maximal inhibitory concentration (IC50) against Gamma-secretase came out at 2.07 µM.

Turning to `COc1cc(-c2noc3c2CCCN3[C@@H](C)c2ccc(F)cc2)ccc1-n1cnc(C)c1`, the Ratio IC50 in experiment [2] was 29. The same compound registered an IC50 against Gamma-secretase of 0.448 µM.

`COc1cc(-c2nnc3n2CCCN3S(=O)(=O)c2ccc(F)cc2)ccc1-n1cnc(C)c1`: the Ratio IC50 in experiment [2] was determined as 9. In addition, the IC50 against Gamma-secretase was 2.21 µM.

For `COc1cc(-c2nnc3n2CCCN3CCc2ccc(F)cc2)ccc1-n1cnc(C)c1`, the Ratio IC50 in experiment [2] amounted to 32. At Gamma-secretase, the concentration for half-maximal inhibition (IC50) stood at 0.619 µM.

On to `COc1cc(-c2nnc3n2CCCN3Cc2ccc(F)c(F)c2)ccc1-n1cnc(C)c1`, for which the Ratio IC50 in experiment [2] came out at 36. At Gamma-secretase, this compound registered an IC50 of 0.552 µM.

As to `COc1cc(-c2n[nH]c3c2CCCN3C(C)c2ccc(F)cc2)ccc1-n1cnc(C)c1` (stereo not drawn), the Ratio IC50 in experiment [2] came to 46. For the same compound, on Gamma-secretase, the IC50 worked out at 0.164 µM.

For `CC[C@@H](c1cc(F)c(F)c(F)c1)N1CCCc2c(-c3ccc(-n4cnc(C)c4)c(OC)c3)n[nH]c21`, the inhibition in vivo at 30 mg/kg with Rattus norvegicus [1] was 26%. The Ratio IC50 in experiment [2] is 164. The compound also displayed an IC50 against Gamma-secretase of 0.122 µM.

Consider `CC[C@H](c1cc(F)c(F)c(F)c1)N1CCCc2c(-c3ccc(-n4cnc(C)c4)c(OC)c3)n[nH]c21`, for which the Ratio IC50 in experiment [2] was 96. Also, at Gamma-secretase, the half-inhibitory concentration (IC50) amounted to 0.209 µM.

Regarding `CCCC(c1ccc(F)cc1)N1CCCn2c(-c3ccc(-n4cnc(C)c4)c(OC)c3)nnc21` (stereo not drawn), the Ratio IC50 in experiment [2] was 138. The compound also gave a concentration for half-maximal inhibition (IC50) at Gamma-secretase of 0.145 µM.

Turning to `COc1cc(-c2nnc3n2CCCN3C(=O)Cc2ccc(F)cc2)ccc1-n1cnc(C)c1`, in experiment [2], the Ratio IC50 is 10. The IC50 at Gamma-secretase came out at 1.92 µM.

With `COc1cc(-c2nnc3n2CCCN3)ccc1-n1cnc(C)c1`, the Ratio IC50 in experiment [2] worked out at 1. The compound also came in with an IC50 at Gamma-secretase of 20 µM.

Take `CC[C@@H](c1ccc(F)cc1)N1CCCc2c(-c3ccc(-n4cnc(C)c4)c(OC)c3)noc21`: in experiment [2], the Ratio IC50 came out at 17. In addition, the 50% inhibitory concentration (IC50) at Gamma-secretase was 0.875 µM.

For the compound `COc1cc(-c2noc3c2CCCN3[C@H](C)c2ccc(F)cc2)ccc1-n1cnc(C)c1`, in experiment [2], the Ratio IC50 was 14. This compound also returned an IC50 against Gamma-secretase of 1.39 µM.

`COc1cc(-c2nnc3n2CCCN3C(C)c2ccc(F)cc2)ccc1-n1cnc(C)c1` (stereo not drawn): the Ratio IC50 in experiment [2] was 39. The IC50 on Gamma-secretase was 0.509 µM.

Consider `COc1cc(-c2nnc3n2CCCN3Cc2ccc(C#N)cc2)ccc1-n1cnc(C)c1`, for which the Ratio IC50 in experiment [2] was 3. The compound further showed a concentration for half-maximal inhibition (IC50) against Gamma-secretase of 2.53 µM.

In the case of `COc1cc(-c2nnc3n2CCCN3C(=O)c2ccc(F)cc2)ccc1-n1cnc(C)c1`, in experiment [2], the Ratio IC50 was 1. On Gamma-secretase, the IC50 turned out to be 19.3 µM.

On to `COc1cc(-c2nnc3n2CCCN3Cc2ccc(Cl)c(Cl)c2)ccc1-n1cnc(C)c1`, for which the Ratio IC50 in experiment [2] is 159. At Gamma-secretase, this compound registered an IC50 of 0.126 µM.

In the case of `COc1cc(-c2nnc3n2CCCN3Cc2ccc(F)cc2)ccc1-n1cnc(C)c1`, the Ratio IC50 in experiment [2] is 31. At Gamma-secretase, this compound showed an IC50 of 0.649 µM.

Consider `COc1cc(/C=C2\CCCN([C@@H](C)c3ccc(F)cc3)C2=O)ccc1-n1cnc(C)c1`, for which the results for the inhibition in vivo at 30 mg/kg with Rattus norvegicus [1] and in the experiment on Rattus norvegicus [3] were 55% and 44%, respectively.

In the case of `COc1ccc(CN2CCCn3c(-c4ccc(-n5cnc(C)c5)c(OC)c4)nnc32)cc1`, the Ratio IC50 in experiment [2] was determined as 14. Moreover, the concentration for half-maximal inhibition (IC50) at Gamma-secretase stood at 1.41 µM.

Regarding `COc1cc(-c2nnc3n2CCCN3C(c2ccc(F)cc2)C2CC2)ccc1-n1cnc(C)c1` (stereo not drawn), the Ratio IC50 in experiment [2] turned out to be 1. This compound also came in with a half-maximal inhibitory concentration (IC50) on Gamma-secretase of 16.4 µM.
